Values after ≈ are worked out from the molar mass of the structure shown. Active and inactive are the calls of the source. The rule behind the calls is not given here.
Legend:
[1] = Distribution coefficient, log D at pH 7.4; type: physicochemical; conditions: octanol/water
Procedure, shortened: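 Octanol–water partition at pH 7.4.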

[2] = target: T1, C-X-C chemokine receptor type 3 (Mus musculus, UniProt O88410); experiment: Antagonist activity at mouse CXCR3; type: functional
T1 sequence (O88410 whole entry): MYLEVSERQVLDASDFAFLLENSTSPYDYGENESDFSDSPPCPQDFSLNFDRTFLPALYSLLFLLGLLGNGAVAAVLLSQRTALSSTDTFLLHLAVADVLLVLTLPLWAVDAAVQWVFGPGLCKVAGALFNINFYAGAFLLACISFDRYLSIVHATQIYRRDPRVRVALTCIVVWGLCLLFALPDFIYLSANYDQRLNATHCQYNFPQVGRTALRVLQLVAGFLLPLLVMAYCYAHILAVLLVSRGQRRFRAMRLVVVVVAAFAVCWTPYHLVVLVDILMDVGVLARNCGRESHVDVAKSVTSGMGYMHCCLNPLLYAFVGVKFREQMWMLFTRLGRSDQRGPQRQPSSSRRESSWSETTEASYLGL

[3] = target: T2, C-X-C chemokine receptor type 3 (Homo sapiens, UniProt P49682); experiment: Antagonist activity at human CXCR3 by [35S]GTP-gamma-S binding assay; type: functional
T2 sequence (P49682 whole entry): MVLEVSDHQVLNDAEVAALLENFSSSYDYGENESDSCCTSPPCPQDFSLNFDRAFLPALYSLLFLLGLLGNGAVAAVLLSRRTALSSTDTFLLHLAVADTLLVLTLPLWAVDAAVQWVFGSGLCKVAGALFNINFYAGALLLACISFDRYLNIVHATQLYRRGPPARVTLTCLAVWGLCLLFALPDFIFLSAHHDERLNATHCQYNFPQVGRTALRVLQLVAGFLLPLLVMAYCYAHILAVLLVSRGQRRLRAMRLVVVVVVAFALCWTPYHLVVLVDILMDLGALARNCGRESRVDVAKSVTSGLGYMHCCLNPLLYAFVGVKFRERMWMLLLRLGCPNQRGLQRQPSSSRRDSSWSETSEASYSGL

[4] = Intrinsic clearance in human liver microsomes at 0.5 uM; type: ADME, Microsome
[5] = species on record: Mus musculus; experiment: In vitro inhibition of CXCL11-induced mouse CXCR3 receptor internalization in mouse T cells in presence of 90% naive mouse plasma; conditions: T-cell, read-out: pA2 (converted)
[6] = system: Mus musculus; experiment: Ex vivo inhibition of CXCL11-induced mouse CXCR3 receptor internalization in mouse T cells at 30 mg/kg, po after 10 hrs; type: functional, organism-based; design: dose 30 mg/kg; conditions: T-cell
Procedure, shortened: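 Mice were dosed orally at 30 mg/kg, and plasma was taken at each timepoint after dosing. Activated murine T cells were incubated with that plasma, then stimulated with 3 nM CXCL11 (A75) for 60 min at 37 °C. Agonist was removed and surface CXCR3 was measured by flow cytometry.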

[7] = target: T3, Muscarinic acetylcholine receptor M1 (Homo sapiens, UniProt P11229); experiment: Inhibition of muscarinic M1 receptor
T3 sequence (P11229 whole entry): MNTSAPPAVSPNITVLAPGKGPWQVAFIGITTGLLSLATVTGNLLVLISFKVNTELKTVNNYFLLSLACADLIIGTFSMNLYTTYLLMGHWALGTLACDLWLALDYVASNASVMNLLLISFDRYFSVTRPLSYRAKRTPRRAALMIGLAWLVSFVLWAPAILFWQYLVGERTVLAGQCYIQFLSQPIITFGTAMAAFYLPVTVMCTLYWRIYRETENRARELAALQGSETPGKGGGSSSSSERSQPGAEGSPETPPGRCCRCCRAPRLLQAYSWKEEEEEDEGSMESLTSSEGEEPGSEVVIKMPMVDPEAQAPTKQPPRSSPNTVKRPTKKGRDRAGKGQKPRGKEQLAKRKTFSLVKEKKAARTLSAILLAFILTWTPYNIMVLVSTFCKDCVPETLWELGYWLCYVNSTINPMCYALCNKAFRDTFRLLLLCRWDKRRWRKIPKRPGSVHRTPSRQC

[8] = target: Cytochrome P450 2D6 (Homo sapiens, UniProt P10635); experiment: Inhibition of CYP2D6; type: ADME
[9] = Inhibition of sodium channel
[10] = Solubility at pH 6.5 buffer; type: physicochemical
[11] = target: 5-hydroxytryptamine receptor 5A (Homo sapiens, UniProt P47898); experiment: Inhibition of 5HT5A receptor
[12] = target: T4, 5-hydroxytryptamine receptor 1A (Homo sapiens, UniProt P08908); experiment: Inhibition of 5HT1A receptor
T4 sequence (P08908 whole entry): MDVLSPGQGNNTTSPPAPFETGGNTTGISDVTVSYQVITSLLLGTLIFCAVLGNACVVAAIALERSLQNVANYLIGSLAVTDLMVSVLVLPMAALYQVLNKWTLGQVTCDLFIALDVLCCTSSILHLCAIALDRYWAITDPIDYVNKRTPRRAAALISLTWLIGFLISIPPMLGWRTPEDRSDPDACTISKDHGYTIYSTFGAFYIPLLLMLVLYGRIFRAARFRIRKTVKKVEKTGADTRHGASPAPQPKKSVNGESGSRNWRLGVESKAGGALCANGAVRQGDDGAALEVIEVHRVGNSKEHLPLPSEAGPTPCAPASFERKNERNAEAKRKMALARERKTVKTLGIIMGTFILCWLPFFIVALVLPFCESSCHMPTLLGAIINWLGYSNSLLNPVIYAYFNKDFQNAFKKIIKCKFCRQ

[13] = target: Muscarinic acetylcholine receptor M3 (Homo sapiens, UniProt P20309); experiment: Inhibition of muscarinic M3 receptor
[14] = target: T5, Muscarinic acetylcholine receptor M2 (Homo sapiens, UniProt P08172); experiment: Inhibition of muscarinic M2 receptor
T5 sequence (P08172 whole entry): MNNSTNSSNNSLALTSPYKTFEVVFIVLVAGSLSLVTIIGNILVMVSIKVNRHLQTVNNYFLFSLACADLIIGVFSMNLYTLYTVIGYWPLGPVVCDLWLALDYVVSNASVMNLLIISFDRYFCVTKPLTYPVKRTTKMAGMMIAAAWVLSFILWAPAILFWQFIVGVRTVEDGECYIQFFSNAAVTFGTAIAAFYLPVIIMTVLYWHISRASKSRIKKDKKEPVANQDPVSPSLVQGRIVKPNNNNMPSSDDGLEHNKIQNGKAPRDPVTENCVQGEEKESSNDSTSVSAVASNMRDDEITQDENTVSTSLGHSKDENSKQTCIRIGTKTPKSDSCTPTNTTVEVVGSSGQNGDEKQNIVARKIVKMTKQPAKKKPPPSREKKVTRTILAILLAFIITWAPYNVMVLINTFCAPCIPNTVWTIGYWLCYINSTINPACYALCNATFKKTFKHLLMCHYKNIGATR

[15] = Oral bioavailability in BALB/c mouse at 30 mg/kg; type: ADME, organism-based; conditions: in vivo
Procedure, shortened: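 Balb/c mice given 30 mg/kg orally; plasma concentrations followed over time, sampled from 0 to 16 h post dose.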

[16] = system: Mus musculus; experiment: Ex vivo inhibition of CXCL11-induced mouse CXCR3 receptor internalization in mouse T cells at 30 mg/kg, po after 4 hrs; type: functional, organism-based; design: dose 30 mg/kg; conditions: T-cell
Procedure, shortened: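 Mice dosed orally at 30 mg/kg; plasma collected at timepoints post dose and incubated with activated murine T cells, then 3 nM CXCL11 (A75) for 60 min at 37 °C; agonist removed, surface CXCR3 measured by flow cytometry.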

[17] = species on record: Homo sapiens; experiment: Protein binding to human plasma; conditions: read-out: PPB
[18] = Half life in mouse; type: ADME, organism-based; conditions: in vivo

Chain of Cytochrome P450 2D6 (P10635 whole entry): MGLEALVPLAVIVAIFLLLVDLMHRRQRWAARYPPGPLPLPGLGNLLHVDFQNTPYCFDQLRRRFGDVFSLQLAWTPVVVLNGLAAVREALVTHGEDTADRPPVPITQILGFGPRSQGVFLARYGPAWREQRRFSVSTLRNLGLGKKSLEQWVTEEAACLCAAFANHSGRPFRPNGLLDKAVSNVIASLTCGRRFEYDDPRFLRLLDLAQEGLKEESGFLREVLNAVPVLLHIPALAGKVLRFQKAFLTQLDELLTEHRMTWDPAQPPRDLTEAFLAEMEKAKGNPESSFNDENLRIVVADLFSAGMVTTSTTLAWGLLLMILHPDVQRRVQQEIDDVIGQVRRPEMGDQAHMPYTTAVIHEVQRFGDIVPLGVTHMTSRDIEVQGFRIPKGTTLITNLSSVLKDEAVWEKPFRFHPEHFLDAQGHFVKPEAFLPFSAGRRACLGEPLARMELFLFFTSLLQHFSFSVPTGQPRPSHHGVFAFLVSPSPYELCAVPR
Chain of Muscarinic acetylcholine receptor M3 (P20309 whole entry): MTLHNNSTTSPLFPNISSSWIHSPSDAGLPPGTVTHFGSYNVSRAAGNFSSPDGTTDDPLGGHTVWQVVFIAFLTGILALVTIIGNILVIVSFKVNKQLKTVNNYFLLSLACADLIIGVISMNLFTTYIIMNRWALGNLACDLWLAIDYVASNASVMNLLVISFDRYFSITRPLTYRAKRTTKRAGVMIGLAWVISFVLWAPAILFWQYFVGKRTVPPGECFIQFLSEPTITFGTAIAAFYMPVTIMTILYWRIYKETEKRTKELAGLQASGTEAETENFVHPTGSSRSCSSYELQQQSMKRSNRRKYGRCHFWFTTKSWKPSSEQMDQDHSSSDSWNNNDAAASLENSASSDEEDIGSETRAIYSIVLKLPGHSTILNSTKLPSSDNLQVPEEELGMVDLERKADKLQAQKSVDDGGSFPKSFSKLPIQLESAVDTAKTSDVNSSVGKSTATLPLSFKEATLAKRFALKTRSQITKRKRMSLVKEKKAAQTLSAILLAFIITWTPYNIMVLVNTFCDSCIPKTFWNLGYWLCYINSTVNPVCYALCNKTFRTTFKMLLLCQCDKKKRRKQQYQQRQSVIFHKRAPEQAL
Chain of 5-hydroxytryptamine receptor 5A (P47898 whole entry): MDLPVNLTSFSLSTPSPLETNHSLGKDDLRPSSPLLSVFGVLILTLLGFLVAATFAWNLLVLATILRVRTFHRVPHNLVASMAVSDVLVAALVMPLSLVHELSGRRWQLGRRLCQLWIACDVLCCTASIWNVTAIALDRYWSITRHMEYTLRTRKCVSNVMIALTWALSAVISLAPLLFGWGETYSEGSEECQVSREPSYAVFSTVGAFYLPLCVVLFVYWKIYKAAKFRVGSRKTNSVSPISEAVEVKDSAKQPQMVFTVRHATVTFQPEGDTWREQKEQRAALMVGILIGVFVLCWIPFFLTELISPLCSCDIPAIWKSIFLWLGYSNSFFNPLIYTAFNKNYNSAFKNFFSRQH

Row | Compound | logD [1] | Ki [2] | Ki [3] | microsomal CLint at 0.5 µM [4] | solubility [10] | further results
1 | CC(=O)N1C2C=C(CN3CCC(NC(=O)Nc4cc(F)cc(C(F)(F)F)c4)CC3)CC1CC2 (stereo not given) | 3 | 120 nM | 27 nM | 11 µL/min/mg |  | 
2 | CC(=O)N1C2C=C(CN3C4CCC3CC(NC(=O)Nc3cc(F)cc(C(F)(F)F)c3)C4)CC1CCC2 (stereo not given) | 3.1 | 6 nM | 7 nM | 7 µL/min/mg | 40 µg/mL (≈ 78.7 µM) | Kb [5]: 95.5 nM; Activity [6]: Active; Ki [7]: 230 nM; Ki [8]: 15000 nM; Ki [9]: 570 nM; Ki [11]: 3000 nM; Ki [12]: 280 nM; Ki [13]: 1200 nM; Ki [14]: 280 nM; bioavailability [15]: 70%
3 | CC(C)(C)C(=O)N1C2C=C(CN3CCC(NC(=O)Nc4cc(F)cc(C(F)(F)F)c4)CC3)CC1CCC2 (stereo not given) | 4.5 | 57 nM | 10 nM | 74 µL/min/mg |  | 
4 | CC(=O)N1C2C=C(CN3CCC(NC(=O)Nc4cc(F)cc(C(F)(F)F)c4)CC3)CC1CCC2 (stereo not given) | 3.4 | 38 nM | 9 nM | 9 µL/min/mg |  | Kb [5]: 186 nM; Activity [16]: Active
5 | CC(=O)c1cccc(NC(=O)NC2CCN(CC3=CC4CCCC(C3)N4C(C)=O)CC2)c1 (stereo not given) | 2.8 |  | 280 nM | 10 µL/min/mg |  | 
6 | CC(=O)N1CCC(CN2CCC(NC(=O)Nc3cc(C(F)(F)F)cc(C(F)(F)F)c3)CC2)CC1 | 3.1 |  | 180 nM | 4.5 µL/min/mg | 850 µg/mL (≈ 1720 µM) | 
7 | O=C(Nc1cc(F)cc(C(F)(F)F)c1)NC1CCN(CC2=CC3CCC(C2)N3C(=O)C2CC2)CC1 (stereo not given) | 3.4 | 80 nM | 20 nM | 9 µL/min/mg |  | 
8 | CC(C)(C)C(=O)N1CCC(CN2CCC(NC(=O)Nc3cc(C(F)(F)F)cc(C(F)(F)F)c3)CC2)CC1 | 4.2 |  | 60 nM | 80 µL/min/mg | 45 µg/mL (≈ 83.9 µM) | fraction unbound [17]: 0.01
9 | O=C(Nc1ccc2ccccc2c1)NC1CCN(C/C2=C/CCCCCC2)CC1 |  |  |  | 72 µL/min/mg | 0.1 µg/mL (≈ 0.255 µM) | fraction unbound [17]: < 0.001; bioavailability [15]: 1%
10 | CC(C)(C)C(=O)N1C2C=C(CN3CCC(NC(=O)Nc4cc(F)cc(C(F)(F)F)c4)CC3)CC1CC2 (stereo not given) | 4.2 | 100 nM | 18 nM | 60 µL/min/mg |  | 
11 | CC1(C)[C@H]2CC=C(CN3CCC(NC(=O)Nc4cc(C(F)(F)F)cc(C(F)(F)F)c4)CC3)[C@@H]1C2 | 5.1 | 400 nM | 26 nM | 82 µL/min/mg | < 1 µg/mL | Ki [8]: 5000 nM; fraction unbound [17]: 0.001
12 | O=C(Nc1cc(C(F)(F)F)cc(C(F)(F)F)c1)NC1CCN(CCC2CCS(=O)(=O)C2)CC1 (stereo not given) | 2.8 |  | 1100 nM | 3.5 µL/min/mg | 1360 µg/mL (≈ 2710 µM) | half-life [18]: 5.5 h; bioavailability [15]: 52%
13 | CC(C)C(=O)N1C2C=C(CN3CCC(NC(=O)Nc4cc(F)cc(C(F)(F)F)c4)CC3)CC1CC2 (stereo not given) | 3.9 | 180 nM | 28 nM | 58 µL/min/mg |  | 
14 | CCOC(=O)N1C2C=C(CN3CCC(NC(=O)Nc4cc(F)cc(C(F)(F)F)c4)CC3)CC1CC2 (stereo not given) | 4.6 | 950 nM | 190 nM | 48 µL/min/mg |  | 
15 | CC(=O)N1C2C=C(CN3CCC(NC(=O)Nc4cccc(OC(C)C)c4)CC3)CC1CCC2 (stereo not given) | 2.5 | 33 nM | 11 nM | 22 µL/min/mg |  | 
16 | CC(=O)N1C2C=C(CN3CCC(NC(=O)Nc4cc(F)cc(OC(C)C)c4)CC3)CC1CCC2 (stereo not given) | 2.7 | 6 nM | 3 nM | 50 µL/min/mg |  | 
17 | CC(=O)N1C2CCC1CC(CN1CCC(NC(=O)Nc3cc(F)cc(C(F)(F)F)c3)CC1)C2 (mixture of isomers) | 2.8 | 650 nM | 120 nM |  |  | 
